Measurements taken from ChEMBL document CHEMBL1153639, “A facile synthesis and antimycobacterial evaluation of novel spiro-pyrido-pyrrolizines and pyrrolidines” (2009).
Values after ≈ are worked out from the molar mass of the structure shown.

How the values were obtained:
[1] = test system: Mycobacterium tuberculosis; assay: Antimycobacterial against Mycobacterium tuberculosis H37Rv by agar dilution method; type: functional
Outline: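 MIC read by agar dilution against M. tuberculosis H37Rv, run in triplicate.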

[2] = test system: Mycolicibacterium smegmatis; assay: Antimycobacterial against Mycobacterium smegmatis MC2 by agar dilution method; type: functional
Outline: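 MIC read by agar dilution, run in triplicate against M. smegmatis MC², screened in parallel with M. tuberculosis and an MDR-TB clinical isolate.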

SMILES | MIC [1] [µM] | MIC [2] [µM]
COc1ccc([C@H]2[C@H](c3ccccc3)N[C@@]3(C(=O)Nc4ccccc43)[C@@]23CN(C)CCC3=O)cc1 | 26.7 (≈ 12.5 µg/mL) | 53.5 (≈ 25 µg/mL)
Cc1ccc([C@H]2[C@@H]3CCCN3[C@@]3(C(=O)Nc4ccccc43)[C@@]23CN(C)CCC3=O)cc1 | 7.53 (≈ 3.13 µg/mL) | 15 (≈ 6.25 µg/mL)
COc1ccc([C@H]2[C@@H]3CCCN3[C@@]3(C(=O)Nc4ccccc43)[C@@]23CN(C)CCC3=O)cc1 | 14.5 (≈ 6.25 µg/mL) | 57.9 (≈ 25 µg/mL)
COc1ccc([C@H]2CN(C)[C@@]3(C(=O)Nc4ccccc43)[C@@]23CN(C)CCC3=O)cc1 | 30.8 (≈ 12.5 µg/mL) | 61.6 (≈ 25 µg/mL)
CN1CCC(=O)[C@]2(C1)[C@@H](c1cccc(F)c1)[C@H](c1ccccc1)N[C@@]21C(=O)Nc2ccccc21 | 6.87 (≈ 3.13 µg/mL) | 54.9 (≈ 25 µg/mL)
Cc1ccc([C@H]2CN(C)[C@@]3(C(=O)Nc4ccccc43)[C@@]23CN(C)CCC3=O)cc1 | 16.1 (≈ 6.25 µg/mL) | 32.1 (≈ 12.5 µg/mL)
CN1CCC(=O)[C@]2(C1)[C@@H](c1ccc(Cl)cc1Cl)[C@H](c1ccccc1)N[C@@]21C(=O)Nc2ccccc21 | 12.3 (≈ 6.25 µg/mL) | 98.7 (≈ 50 µg/mL)
CN1CCC(=O)[C@]2(C1)[C@@H](c1ccccc1Cl)CN(C)[C@@]21C(=O)Nc2ccccc21 | 7.64 (≈ 3.13 µg/mL) | 30.5 (≈ 12.5 µg/mL)
CN1CCC(=O)[C@]2(C1)[C@@H](c1ccc(Cl)cc1Cl)[C@@H]1CCCN1[C@@]21C(=O)Nc2ccccc21 | 3.32 (≈ 1.56 µg/mL) | 53.1 (≈ 25 µg/mL)
CN1CCC(=O)[C@]2(C1)[C@@H](c1cccc(F)c1)CN(C)[C@@]21C(=O)Nc2ccccc21 | 7.95 (≈ 3.13 µg/mL) | 63.5 (≈ 25 µg/mL)
CN1CCC(=O)[C@]2(C1)[C@@H](c1ccc(Cl)cc1Cl)CN(C)[C@@]21C(=O)Nc2ccccc21 | 1.76 (≈ 0.782 µg/mL) | 56.3 (≈ 25 µg/mL)
Cc1ccc([C@H]2[C@H](c3ccccc3)N[C@@]3(C(=O)Nc4ccccc43)[C@@]23CN(C)CCC3=O)cc1 | 27.7 (≈ 12.5 µg/mL) | 111 (≈ 50 µg/mL)
CN1CCC(=O)[C@]2(C1)[C@@H](c1ccccc1Cl)[C@@H]1CCCN1[C@@]21C(=O)Nc2ccccc21 | 3.58 (≈ 1.56 µg/mL) | 28.7 (≈ 12.5 µg/mL)
CN1CCC(=O)[C@]2(C1)[C@@H](c1cccc(F)c1)[C@@H]1CCCN1[C@@]21C(=O)Nc2ccccc21 | 7.46 (≈ 3.13 µg/mL) | 29.8 (≈ 12.5 µg/mL)
CN1CCC(=O)[C@]2(C1)[C@@H](c1ccccc1Cl)[C@H](c1ccccc1)N[C@@]21C(=O)Nc2ccccc21 | 13.2 (≈ 6.25 µg/mL) | 53 (≈ 25 µg/mL)
CC[C@@H](CO)NCCN[C@@H](CC)CO [ETHAMBUTOL] | 7.64 (≈ 1.56 µg/mL) | 122 (≈ 25 µg/mL)
NNC(=O)c1ccncc1 [ISONIAZID] | 0.39 (≈ 0.0535 µg/mL) | 45.6 (≈ 6.25 µg/mL)
NC(=O)c1cnccn1 [PYRAZINAMIDE] | 50.8 (≈ 6.25 µg/mL) | 406 (≈ 50 µg/mL)
